# Source: article PMC3954597 (Biochemistry, 2014)
# Numbering of substitutions follows the chain as printed.
# Legend:
# Type in all cases: biochemical
# PTP1B = biological target: T1, PTP1B (Homo sapiens, UniProt P18031); experiment: PTP assay, wild-type PTP1B; conditions: WT PTP1B aa 1–321; pH 7.4
# T1 sequence (P18031 1-321): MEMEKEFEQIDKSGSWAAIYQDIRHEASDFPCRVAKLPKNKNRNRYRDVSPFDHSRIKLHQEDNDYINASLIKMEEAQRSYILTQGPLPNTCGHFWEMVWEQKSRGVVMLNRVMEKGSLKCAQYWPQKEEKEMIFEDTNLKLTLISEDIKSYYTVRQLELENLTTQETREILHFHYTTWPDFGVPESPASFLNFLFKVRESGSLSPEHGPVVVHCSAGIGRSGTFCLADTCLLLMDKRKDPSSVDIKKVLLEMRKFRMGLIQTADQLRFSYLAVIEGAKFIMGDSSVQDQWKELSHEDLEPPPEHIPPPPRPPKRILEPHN
# Procedure, shortened: (§1)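 E. coli-expressed catalytic domains were used: wild-type, R24M or R47E PTP1B (aa 1–321), and SHP-1 (aa 205–595). Reactions started with PTP (0.5–20000 nM final) and dephosphorylation was monitored continuously at 282 nm. kcat, KM and kcat/KM came from initial-rate fits (Michaelis–Menten, or V = kcat[E][S]/KM when KM >> [S]) or from fits of progress curves.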
# R47E PTP1B = biological target: T2, R47E PTP1B (Homo sapiens, UniProt P18031, R47E); experiment: PTP assay, R47E PTP1B
# T2 sequence (P18031 1-321 R47E): T1 sequence (P18031 1-321) with R47E
# Procedure, shortened: as §1
# PTPD1 = biological target: T3, PTPD1 (Homo sapiens, UniProt Q16825); experiment: Pre-steady-state; conditions: 25 °C; initial phase not resolved, too fast for the instrument
# T3 sequence (Q16825 875-1174): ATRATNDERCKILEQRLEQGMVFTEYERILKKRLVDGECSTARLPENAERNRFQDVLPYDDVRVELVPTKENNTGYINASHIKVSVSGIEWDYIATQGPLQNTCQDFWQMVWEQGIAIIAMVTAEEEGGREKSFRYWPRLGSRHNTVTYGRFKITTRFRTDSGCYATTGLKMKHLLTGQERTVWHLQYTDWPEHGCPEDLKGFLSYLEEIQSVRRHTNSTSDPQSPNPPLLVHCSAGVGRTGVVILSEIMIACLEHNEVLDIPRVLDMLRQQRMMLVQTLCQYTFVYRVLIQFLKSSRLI
# R24M PTP1B = biological target: T4, R24M PTP1B (Homo sapiens, UniProt P18031, R24M); experiment: PTP assay, R24M PTP1B
# T4 sequence (P18031 1-321 R24M): T1 sequence (P18031 1-321) with R24M
# Procedure, shortened: as §1
smiles,measurement,setting,value
"O=[N+]([O-])c1ccc(OP(=O)(O)O)cc1 [pNPP, p-nitrophenyl phosphate, reference compound]",kcat/KM x 10^7,PTP1B,0.00069 x 10^7 M^−1 s^−1
same,Km,"R47E PTP1B; R47E PTP1B aa 1–321, pH 7.4",2800 ± 300 µM
same,kcat,"R47E PTP1B; R47E PTP1B aa 1–321, pH 7.4",16 ± 1 s⁻¹
same,kcat/KM x 10^7,"R47E PTP1B; R47E PTP1B aa 1–321, pH 7.4",0.00057 x 10^7 M^−1 s^−1
same,WT/R47E,"R47E PTP1B; ratio of kcat/KM, WT over R47E PTP1B (fold decrease by the mutation)",1.2
same,k of initial phase,PTPD1,> 100 s⁻¹
same,Km,"R24M PTP1B; R24M PTP1B aa 1–321, pH 7.4",3 ± 0.1 µM
same,kcat,"R24M PTP1B; R24M PTP1B aa 1–321, pH 7.4",17 ± 1 s⁻¹
same,kcat/KM x 10^7,"R24M PTP1B; R24M PTP1B aa 1–321, pH 7.4",0.00057 x 10^7 M^−1 s^−1
same,WT/R24M,"R24M PTP1B; ratio of kcat/KM, WT over R24M PTP1B (fold reduction by the mutation)",1.2
